{"data": "Results of several laboratories", "note": "Protocols differ between the studies behind these lines."}
{"SMILES": "CC1(C)OC[C@@]2(C)[C@H]3CC[C@@H]4CN(Cc5ccc(O)cc5)[C@@H](C5=CCOC5=O)C[C@H]4[C@]3(C)CC[C@H]2O1", "organism": "unidentified human coronavirus", "test": "cytopathic effect", "system": "MRC5", "conditions": "25 µM, 72 h", "endpoint": "inhibition", "result": "58.1%"}
{"SMILES": "CCCCCCC/C=C/C(=O)N1C(=O)/C(=C(/C)O)C(=O)C1Cc1ccc(O)cc1 (centres unmarked)", "organism": "Proteus mirabilis", "test": "microbial growth", "system": "ATCC25933", "endpoint": "MIC", "result": "> 200 µg/mL"}
{"SMILES": "CCOC(=O)N[C@H](C(=O)N1CCC[C@H]1C(=O)Nc1ccc(C#CC#Cc2ccc(NC(=O)[C@@H]3CCCN3C(=O)[C@@H](NC(=O)OCC)C(C)C)cc2)cc1)C(C)C", "organism": "Hepatitis C virus", "test": "viral replication, inhibitor, luciferase", "system": "Huh-5-2, GETYPE1B", "conditions": "72 h, replicon", "endpoint": "EC50", "result": "90 nM"}
{"SMILES": "CC(C)(O/N=C(\\C(=O)N[C@@H]1C(=O)N2C(C(=O)[O-])=C(C[n+]3ccccc3)CS[C@H]12)c1csc(N)n1)C(=O)O", "organism": "Acinetobacter baumannii", "test": "microbial growth, disc diffusion", "conditions": "10 µg/disc, clinical isolate", "endpoint": "inhibition zone", "result": "6 mm"}
{"SMILES": "CC(=O)OC[C@@]1(C)[C@H]2CC[C@@H]3CN(Cc4ccc(C(C)(C)C)cc4)[C@@H](C4=CCOC4=O)C[C@H]3[C@]2(C)CC[C@H]1OC(C)=O", "organism": "unidentified human coronavirus", "test": "cytopathic effect", "system": "MRC5", "conditions": "25 µM, 72 h", "endpoint": "inhibition", "result": "94.1%"}
{"SMILES": "Nc1nc(-c2ccccc2)nc2[nH]nc(Nc3ccc(C(F)(F)F)cc3)c12", "organism": "Enterovirus B", "test": "cytopathic effect", "system": "HeLa, CVB3", "endpoint": "IC50", "result": "140 nM"}
{"SMILES": "CCCCC(=O)N1C(=O)/C(=C(/C)O)C(=O)C1CC(C)C (centres unmarked)", "organism": "Proteus mirabilis", "test": "microbial growth", "system": "ATCC25933", "endpoint": "MIC", "result": "> 200 µg/mL"}
{"SMILES": "N#CC(=Cc1ccccc1O)C1=NC(=O)C(=Cc2cn(-c3ccccc3)nc2-c2ccccc2)S1", "organism": "Acinetobacter baumannii", "test": "microbial growth, well diffusion", "conditions": "100000 µg/mL", "endpoint": "inhibition zone", "result": "25 mm"}
{"SMILES": "CCOC(=O)N[C@@H](CC(C)C)C(=O)N1CCC[C@H]1C(=O)Nc1cccc(C#CC#Cc2cccc(NC(=O)[C@@H]3CCCN3C(=O)[C@H](CC(C)C)NC(=O)OCC)c2)c1", "organism": "Hepatitis C virus", "test": "viral replication, inhibitor, luciferase", "system": "GETYPE4A", "conditions": "replicon", "endpoint": "EC50", "result": "40.9 nM"}
{"SMILES": "CC1(C)OC[C@@]2(C)[C@H]3CC[C@@H]4CN(Cc5ccco5)[C@@H](C5=CCOC5=O)C[C@H]4[C@]3(C)CC[C@H]2O1", "organism": "unidentified human coronavirus", "test": "cytopathic effect", "system": "MRC5", "conditions": "25 µM, 72 h", "endpoint": "inhibition", "result": "17.5%"}
{"SMILES": "C[C@@]1(O)[C@H](O)[C@@H](CO)O[C@H]1n1ccc(N)nc1=O", "organism": "Hepatitis C virus", "test": "viral replication, inhibitor", "system": "Huh-7", "conditions": "replicon", "endpoint": "EC90", "result": "5800 nM"}
{"SMILES": "COC(=O)N[C@H](C(=O)N1CCC[C@H]1c1nc(-c2ccc(-c3ccc(-c4c[nH]c([C@@H]5CCCN5C(=O)[C@@H](NC(=O)OC)C(C)C)n4)cc3)cc2)c[nH]1)C(C)C", "organism": "Hepatitis C virus", "test": "viral replication, inhibitor, luciferase", "system": "GETYPE3A", "conditions": "replicon", "endpoint": "EC50", "result": "8.35 nM"}
{"SMILES": "OC[C@H]1O[C@@H](n2cnc3c(NCc4ccccc4)nc(Cl)nc32)[C@@H](F)[C@@H]1F", "organism": "Hepatitis C virus", "test": "viral replication, inhibitor", "system": "Huh-7", "conditions": "replicon", "endpoint": "EC90", "result": "9900 nM"}
{"SMILES": "O=C(CNc1nc(NS(=O)(=O)c2ccccc2)ncc1-c1nc2ccccc2s1)c1ccc(Br)cc1", "organism": "Enterovirus B", "test": "plaque formation", "system": "BGM, B4", "endpoint": "IC50", "result": "84 µg/mL"}
{"SMILES": "O=C(O)c1cn(C2CC2)c2cc(N3CCNCC3)c(F)cc2c1=O", "organism": "Acinetobacter baumannii", "test": "microbial killing, broth dilution", "endpoint": "MBC", "result": "0.25 µg/mL"}
{"SMILES": "CC1(C)OC[C@@]2(C)[C@H]3CC[C@@H]4CN(Cc5ccc([N+](=O)[O-])cc5)[C@@H](C5=CCOC5=O)C[C@H]4[C@]3(C)CC[C@H]2O1", "organism": "unidentified human coronavirus", "test": "cytopathic effect", "system": "MRC5", "conditions": "25 µM, 72 h", "endpoint": "inhibition", "result": "97.5%"}
{"SMILES": "CCOC(=O)N[C@H](C(=O)N1CCC[C@H]1C(=O)Nc1cccc(C#CC#Cc2cccc(NC(=O)[C@@H]3CCCN3C(=O)[C@@H](NC(=O)OCC)[C@@H](C)CC)c2)c1)[C@H](C)CC", "organism": "Hepatitis C virus", "test": "viral replication, inhibitor, luciferase", "system": "Huh-5-2, GETYPE1B", "conditions": "72 h, replicon", "endpoint": "EC50", "result": "392 nM"}
